This is an account of results in ChEMBL document CHEMBL1142101, “Cytotoxic diterpenoids from the bark of Pseudolarix kaempferi and their structure-activity relationships” (J Nat Prod, 2007).

A short description of data set [1]: Cytotoxicity against human BGC823 cells after 48 hrs by MTT assay. In kind it is cell-based, BGC-823. As to conditions: for Activity: human, bgc-823, 48 h; for IC50: Homo sapiens, BGC-823, 48 h; call rule not given here. Put shortly:
(§1)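 Cells seeded in 96-well plates and exposed to serial dilutions of test compound spanning 10-2 to 102 µM. Incubated 48 h at 37 °C in humidified air with 5% CO2. Growth inhibition read by MTT. IC50 taken as the concentration (µM) giving 50% inhibition of cell growth.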
For orientation: Tetrazolium assays rely on reduction of a dye to a coloured formazan, in cell work by metabolically active cells.

A short description of data set [2]: Cytotoxicity against human Bel7402 cells after 48 hrs by MTT assay. In kind it is cell-based, Bel-7402. As to conditions: for Activity: human, bel-7402, 48 h. In outline: as §1
The subject of a further data set is HL-60. Nature of the data set: Cytotoxicity against human HL60 cells after 48 hrs by MTT assay. The note with it: for Activity: human, hl-60, 48 h; for IC50: Homo sapiens, HL-60, 48 h. In kind it is cell-based. In outline:
as §1

Where [3] appears, read: Homo sapiens, Bel-7402, 48 h, read-out: IC50.

Where only a bound is given, the exact number is not on record here.

On to `COC(=O)C1=CC[C@@]23CC[C@@H]([C@@](C)(/C=C/C=C(\C)C(=O)OCC(O)CO)OC2=O)[C@@]3(O)CC1` (stereo partly drawn), for which the Activity entry (in data set [1]; in data set [2]; with HL-60) was “Not Active” throughout.
As for `CC1=CC[C@@]23CC[C@@H]([C@@](C)(/C=C/C=C(\C)C(=O)OCC(O)CO)OC2=O)[C@@]3(O)CC1` (stereo partly drawn), the Activity result (in data set [1]; in data set [2]; in the data set on HL-60) was “Not Active” each time.
Regarding `CC1=CC[C@@]23CC[C@@H]([C@@](C)(/C=C/C=C(\C)C(=O)O[C@@H]4O[C@H](CO)[C@@H](O)[C@H](O)[C@H]4O)OC2=O)[C@@]3(O)CC1`, the Activity result (in data set [1]; in the data set on HL-60) was “Not Active” each time. The half-maximal inhibitory concentration (IC50) result in data set [2] (bel-7402) was “Not Active”.
As for `CC1=CC[C@@]23CC[C@@H]([C@@](C)(/C=C/C=C(\C)C(=O)O)OC2=O)[C@@]3(O)CC1` [DEACETYLPSEUDOLARIC ACID A], the Activity result (in data set [1]; in data set [2]; in the data set on HL-60) was “Not Active” each time.
As to `O=c1[nH]cc(F)c(=O)[nH]1` [FLUOROURACIL], the values for the IC50 (in data set [1]; in data set [2] (setting [3]); in the data set with HL-60) were 31.2 µM, 23.2 µM and 0.16 µM, respectively.
Consider `CC(=O)O[C@]12CCC(C)=CC[C@]13CC[C@H]2[C@@](C)(/C=C/C=C(\C)C(=O)O)OC3=O` [PSEUDOLARIC ACID A], for which the 50% inhibitory concentration (IC50) in data set [1] is greater than 100 µM; in data set [2] (setting [3]), greater than 100 µM; in the data set with HL-60, 1.51 µM.
`COC(=O)C1=CC[C@@]23CC[C@@H]([C@@](C)(/C=C/C=C(\C)C(=O)O)OC2=O)[C@@]3(OC(C)=O)CC1` [PSEUDOLARIC ACID B]: the concentration for half-maximal inhibition (IC50) is greater than 100 µM in data set [1], greater than 100 µM in data set [2] (setting [3]) and 0.59 µM in the data set with HL-60.
Regarding `CC(=O)O[C@]12CCC(C(=O)O)=CC[C@]13CC[C@H]2[C@@](C)(/C=C/C=C(\C)C(=O)O)OC3=O` [PSEUDOLARIC ACID C2], the 50% inhibitory concentration (IC50) in data set [1] is greater than 100 µM. Also, the Activity entry (in data set [2]; with HL-60) was “Not Active” throughout.
On to `COC(=O)C1=CC[C@@]23CC[C@@H]([C@@](C)(/C=C/C=C(\C)C(=O)O)OC2=O)[C@@]3(O)CC1` [PSEUDOLARIC ACID C], for which the Activity result (in data set [1]; in the data set on HL-60) was “Not Active” each time. For the same compound, the IC50 result in data set [2] (bel-7402) is listed as “Not Active”.
As to `CC(=O)O[C@]12CC=C(C)C(=O)C[C@]13CC[C@H]2[C@@](C)(/C=C/C=C(\C)C(=O)O)OC3=O` [PSEUDOLARIC ACID F], the Activity result in data set [1] is on record as “Not Active”. Also, the IC50 in data set [2] (setting [3]) is greater than 100 µM; in the data set with HL-60 it was 55.4 µM.
With `CC(=O)O[C@]12CC=C(C)[C@H](O)C[C@]13CC[C@H]2[C@@](C)(/C=C/C=C(\C)C(=O)O)OC3=O` [PSEUDOLARIC ACID G], the half-inhibitory concentration (IC50) in data set [1] was greater than 100 µM; in data set [2] (setting [3]) it was greater than 100 µM; in the data set with HL-60 it was 11 µM.

One may read the IC50 as the concentration that inhibits the measured activity by half.
